One compound from ChEMBL document CHEMBL2346582, “Guanidino anthrathiophenediones as G-quadruplex binders: uptake, intracellular localization, and anti-Harvey-Ras gene activity in bladder cancer cells” (J Med Chem, 2013) can be followed below.

This test is filed under the species Homo sapiens. Put plainly: Thermal stabilization of human telomeric G-quadruplex FAM-TTAGGGTTAGGGTTAGGGTTAGGG-TAMRA DNA assessed as change in melting temperature at 1:5 DNA:ligand ratio by FRET assay. The method in brief: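 FRET melting of 200 nM dual-labelled quadruplex in 50 mM Tris-HCl with KCl (100 mM for htelo and hras-1, 10 mM for KRAS and hras-2). Ligand at r = 5 ([ligand]/[quadruplex]; hras-2 tabulated at r = 4). Samples held 5 min at 20 °C, then heated 1 °C/min to 95 °C. ΔTM is the TM with ligand minus TM without ligand (±0.5 K). For hras-1 both biphasic transitions are given.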

Each structure is given as a SMILES string.

As for `NCCOc1cc(C(=O)Nc2cc(OCCN)c3ccccc3n2)nc(C(=O)Nc2cc(OCCN)c3ccccc3n2)c1`, the deltaTm is 35 K.
